Source: ChEMBL document CHEMBL2434843, “Synthesis and evaluation of α-ketotriazoles and α,β-diketotriazoles as inhibitors of Mycobacterium tuberculosis” (Eur J Med Chem, 2013)
pIC50: −log10 of the molar value. ≈ marks a conversion by molar mass, not a printed value.

Assays:
[1] = Cytotoxicity against human GM637 cells after 4 days by WST-1 assay; format: cell-based; conditions: GM637, 96 h
Procedure, shortened: (§1)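 Cells were cultured in DMEM with 10% fetal calf serum and seeded at 3000 per well. After 24 h they were treated with 100 nM to 50 μM compound, 8 replicates per concentration, for 4 days. Viability was read by WST-1 and reported as IC50.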

[2] = system: HCT-116; assay: Cytotoxicity against human HCT116 cells after 4 days by WST-1 assay; format: functional, cell-based; conditions: HCT-116, 96 h; procedure, shortened: as §1
[3] = system: Mycobacterium tuberculosis; assay: Antitubercular activity against Mycobacterium tuberculosis H37Rv assessed as growth inhibition after 21 days by micro-broth dilution method; format: functional; conditions: 504 h
[4] = system: Mycobacterium tuberculosis; assay: Antitubercular activity against Mycobacterium tuberculosis H37Rv assessed as growth inhibition; format: functional
Procedure, shortened: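 M. tuberculosis H37Rv grown at 37 °C in Middlebrook 7H9 with 0.05% Tween 80, or on 7H11 agar with OADC. Culture dilutions of about 10^5-10^6 cfu/ml were streaked onto 7H11 plates holding 0.25 µg/mL to 40 µg/mL drug. Plates were incubated at 37 °C for about 21 days, and MIC was read from visual growth.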

Compound | pIC50 [1] | pIC50 [2] | MIC [3] [µM] | MIC [4] [mg/L]
O=C(C(=O)c1ccc(Cl)cc1Cl)c1cn(Cc2ccccc2)nn1 | < 4.30 | < 4.30 | 6.9 (≈ 2.49 µg/mL) | –
NNC(=O)c1ccncc1 [ISONIAZID] | – | – | 0.4 (≈ 0.0549 µg/mL) | –
CCCCCCCCn1cc(C(=O)Cc2ccc(Cl)cc2Cl)nn1 | – | – | 20.9 (≈ 7.7 µg/mL) | –
COc1cc(Cn2cc(C(=O)C(=O)c3ccccc3OC)nn2)cc(OC)c1 | < 4.30 | < 4.30 | 21 (≈ 8.01 µg/mL) | –
Cc1cc(C)cc(Cn2cc(C(=O)C(=O)c3ccccc3)nn2)c1 | < 4.30 | < 4.30 | 50 (≈ 16 µg/mL) | –
O=C(C(=O)c1cn(Cc2ccccc2)nn1)c1ccccc1 | < 4.30 | < 4.30 | 172 (≈ 50 µg/mL) | –
COc1ccc(CCn2cc(C(=O)Cc3ccc(OC)cc3)nn2)cc1 | – | – | > 91.1 | –
O=C(Cc1ccc(Cl)cc1Cl)c1cn(CCc2ccccc2)nn1 | – | – | > 88.8 | –
COc1ccccc1C(=O)C(=O)c1cn(Cc2ccccc2)nn1 | < 4.30 | < 4.30 | 12.4 (≈ 4 µg/mL) | –
O=C(C(=O)c1cn(Cc2ccc([N+](=O)[O-])cc2)nn1)c1ccccc1 | < 4.30 | < 4.30 | 11.9 (≈ 4 µg/mL) | –
O=C(Cc1ccccc1)c1cn(Cc2ccc([N+](=O)[O-])cc2)nn1 | < 4.30 | < 4.30 | – | –
O=C(C(=O)c1ccc(Cl)cc1Cl)c1cn(CCc2ccccc2)nn1 | < 4.30 | < 4.30 | 13.4 (≈ 5.01 µg/mL) | –
COc1cc(Cn2cc(C(=O)C(=O)c3ccccc3)nn2)cc(OC)c1 | < 4.30 | < 4.30 | 11.4 (≈ 4 µg/mL) | –
O=C(C(=O)c1ccc(Cl)cc1Cl)c1cn(C2CCCCC2)nn1 | – | – | 43.7 (≈ 15.4 µg/mL) | –
CCCCCCCCn1cc(C(=O)Cc2ccccc2)nn1 | < 4.30 | < 4.30 | – | –
O=C(C(=O)c1ccc(Cl)cc1Cl)c1cn(Cc2ccc([N+](=O)[O-])cc2)nn1 | < 4.30 | < 4.30 | 79 (≈ 32 µg/mL) | –
CCCCCCCCn1cc(C(=O)C(=O)c2ccc(Cl)cc2Cl)nn1 | < 4.30 | < 4.30 | 80.7 (≈ 30.9 µg/mL) | –
COc1ccc(C(=O)C(=O)c2cn(CCc3ccccc3)nn2)cc1 | < 4.30 | < 4.30 | > 95.4 | –
COc1cc(Cn2cc(C(=O)C(=O)c3ccc([N+](=O)[O-])cc3)nn2)cc(OC)c1 | < 4.30 | < 4.30 | 161 (≈ 64 µg/mL) | –
COc1cc(Cn2cc(C(=O)C(=O)c3ccc(Cl)cc3Cl)nn2)cc(OC)c1 | < 4.30 | < 4.30 | 9.51 (≈ 4 µg/mL) | –
COC(=O)c1ccc(Cn2cc(C(=O)C(=O)c3ccc(Cl)cc3Cl)nn2)o1 | – | – | 39.2 (≈ 16 µg/mL) | –
O=C(Cc1ccccc1)c1cn(Cc2ccccc2)nn1 | < 4.30 | < 4.30 | – | –
COc1ccc(CCn2cc(C(=O)C(=O)c3ccc(OC)cc3)nn2)cc1 | – | – | > 87.6 | –
O=C(C(=O)c1cn(Cc2ccccc2)nn1)c1ccc([N+](=O)[O-])cc1 | < 4.30 | < 4.30 | 95.1 (≈ 32 µg/mL) | –
CCCCCCCCn1cc(C(=O)C(=O)c2ccccc2)nn1 | – | – | 51 (≈ 16 µg/mL) | –
O=C(Cc1ccc(Cl)cc1Cl)c1cn(Cc2ccccc2)nn1 | < 4.30 | < 4.30 | – | –
COc1ccc(C(=O)C(=O)c2cn(Cc3ccccc3)nn2)cc1 | < 4.30 | < 4.30 | 7.6 (≈ 2.44 µg/mL) | –
CCCCCCCCc1cn(CC(=O)OCC)nn1 | – | – | – | 1.9 (≈ 7.11 µM)
COc1ccc(CC(=O)c2cn(CCc3ccccc3)nn2)cc1 | – | – | > 112 | –
Cc1cc(C)cc(Cn2cc(C(=O)Cc3ccccc3)nn2)c1 | < 4.30 | < 4.30 | – | –
